An excerpt weighted towards active compounds, which were near 1.9% of everything screened.
LEDGF integ inh: blockers of LEDGF/p75-dependent integrase strand transfer – biochemical, TR-FRET, high throughput, primary screen. HIV-1 integrase (with human LEDGF/p75). TR-FRET IN-LEDGF/p75 DNA integration, Eu/Cy5. inhibition, % at 3.7 µM. 0.64% of 370,000 active. AID 743269, 2014;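 active = inhibition above the screen-wide mean plus 3 SD, cut at about 13% in these data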;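 note: signal is the Cy5 over europium emission ratio at 671 and 618 nm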
MBD2 inh: inhibitors of MBD2 binding to methylated DNA, primary screen, biochemical, TR-FRET, DNA-binding domain, human. Methyl-CpG-binding domain protein 2 (Homo sapiens), Q9UBB5. AID 686964, 2013. 0.31% of 370,000 active. inhibition, % at 4.4 µM. MBD2 binding to methylated oligonucleotide; in the data active = inhibition above about 13%
TDP2 inh: human TDP2 enzyme inhibitors, primary screen, biochemical, epi absorbance, recombinant enzyme; Tyrosyl-DNA phosphodiesterase 2 (Homo sapiens), O95551; T5PNP hydrolysis, p-nitrophenol absorbance 415 nm; inhibition, % at 12.8 µM; 0.34% of 370,000 active; AID 720702, 2013;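 active = inhibition above the mean of all tested compounds plus 3 SD, set per campaign, cut at about 25% in these data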
Target sequence (O95551 whole entry, looked up): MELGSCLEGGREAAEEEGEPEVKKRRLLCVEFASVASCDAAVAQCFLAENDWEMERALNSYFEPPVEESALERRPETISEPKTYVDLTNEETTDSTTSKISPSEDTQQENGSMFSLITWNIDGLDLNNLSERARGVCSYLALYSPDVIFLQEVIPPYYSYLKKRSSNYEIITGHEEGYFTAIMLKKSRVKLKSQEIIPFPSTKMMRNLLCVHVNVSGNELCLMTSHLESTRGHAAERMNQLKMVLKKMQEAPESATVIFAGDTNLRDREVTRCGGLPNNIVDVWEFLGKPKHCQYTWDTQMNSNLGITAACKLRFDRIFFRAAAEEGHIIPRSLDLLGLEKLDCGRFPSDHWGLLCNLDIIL
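test system = human TDP2 enzyme | input = TDP2 enzyme at 120 nM final | medium = 50 mM Tris-HCl pH 7.5 with Mg2+, KCl, DTT, BSA | also added = T5PNP substrate, 5 mM | times = 2 h at 37 °C | technique = epi absorbance | benchmarks = high control without enzyme, low control DMSO plus TDP2 | replication = each compound tested once, singlicate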
Rin1 Abl inh: inhibitors of Rin1-Abl protein binding, primary screen, biochemical, TR-FRET | inhibition, % at 7.35 µM | 0.4% of 360,000 active | AID 588664, 2011; in the data active = inhibition above about 5%, passing the limit was not always enough
UHRF1 binding: UHRF1 methylated DNA binding inhibitors, primary screen, counter-screen for MBD2 inhibitor project, biochemical, TR-FRET, human UHRF1, single concentration | E3 ubiquitin-protein ligase UHRF1 (Homo sapiens), Q96T88 | UHRF1 binding to methylated oligo | inhibition, % at 4.4 µM | AID 687016, 2013 | 0.75% of 370,000 active; in the data active = inhibition above about 21%;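 note: UHRF1 SRA domain binding a hemimethylated CpG hairpin DNA probe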
Each line names hits and unclear results; the compound was inactive in the other large screens.

C=C(C)C(=O)Nc1cccc(C2=NOC3(C2)C[C@H](C(N)=O)N(C(=O)c2ccccc2)C3)c1 (some centres not stated)	UHRF1 binding 26
CC(=O)c1cc(C#N)c(N2CCOCC2)nc1C	UHRF1 binding 34
CN(Cc1cn(Cc2ccccc2)nn1)S(=O)(=O)c1ccc(F)cc1Br	none (no result: Rin1 Abl inh)
CCN(Cc1ccccc1)S(=O)(=O)c1c(N)n(C)c(=O)n(C)c1=O	UHRF1 binding 30
CCOC(=O)C1=CN(Cc2cccc(F)c2)S(=O)(=O)N(CC)C1c1ccc(Br)cc1F (configuration not stated)	UHRF1 binding 21
COC(=O)c1ccc(Cn2cnc3c(cnn3-c3ccc(Cl)cc3)c2=O)o1	UHRF1 binding 32
C/C(CC(=O)Nc1ccc(N(C)C)cc1)=N\NC(=O)Cc1csc(N)n1	LEDGF integ inh 21
O=C(N1CCOCC1)N1CC[C@H]2[C@H](CCCN2Cc2ccccc2)C1	none (no result: Rin1 Abl inh)
COc1ccc(S(=O)(=O)N2CCCCCC2)cc1NC(C)C(=O)Nc1ccc(NC(C)=O)cc1 (configuration not stated)	UHRF1 binding 33
Cc1cc(C)c2cc(CN(Cc3ccco3)C(=S)NCC3CCCO3)c(=O)[nH]c2c1 (configuration not stated)	UHRF1 binding 44.8
COc1ccc(S(=O)(=O)N2CCOCC2)cc1NC(=O)c1cccc(-n2cccc2)c1	none
CCC(=O)Nc1c(C#N)c2nc3ccccc3nc2n1-c1ccc(C)cc1	none
CCC(Cc1ccccc1)NCc1c(C(=O)O)c(C)n(Cc2ccccc2)c1C (configuration not stated)	UHRF1 binding 29.7
CCCC(C)C(=O)NC1CCCCN(Cc2ccc(C)cc2)C1=O (configuration not stated)	none (no result: Rin1 Abl inh)
Cc1ccc2oc(Nc3nc(-c4ccccc4)cc(=O)[nH]3)nc2c1	UHRF1 binding 75 (no result: Rin1 Abl inh)
Cc1cc(-c2ccccc2)nc(N/N=C/c2ccccc2)n1	none
COc1cc(C)nc(N(C)S(=O)(=O)c2ccccc2Cl)n1	UHRF1 binding 28
Cc1ccc(C)c(NC(=O)COC(=O)CNC(=O)C2CCCCC2)c1	UHRF1 binding 52
C[C@H]1[C@@H](NC(=O)c2cccc(N(C)C)c2)CC[C@@]23CCCN2C(=O)CCC[C@@H]13	none (no result: Rin1 Abl inh)
O=C(NCC1CCCO1)c1cc(S(=O)(=O)N2CCOCC2)c(Cl)cc1Cl (configuration not stated)	UHRF1 binding 23.1
OC12CC3C[C@H](C1)C(N1CCOCC1)[C@@H](C3)C2 (some centres not stated)	UHRF1 binding 52
Cc1ccnc(-n2c(C)cc(C=O)c2C)c1	UHRF1 binding 23
Cc1ccccc1C(=O)n1ccc2ccc(-c3ccc4ccn(Cc5ccc(C#N)cc5)c4c3)cc21	none (no result: Rin1 Abl inh)
COc1cc(S(=O)(=O)N(Cc2cccnc2)Cc2ccco2)ccc1-n1cnnn1	UHRF1 binding 21
Cc1cccc(NC(=O)C2CCCN2S(=O)(=O)c2cccnc2)c1C (configuration not stated)	none (no result: Rin1 Abl inh)
CC(=O)CC[C@H]1CC[C@]2(CCCN(S(=O)(=O)C3CCCCC3)C2)O1	none (no result: Rin1 Abl inh)
CC(C)(C)NC(=O)C(CCc1ccccc1)n1c(=O)c(-c2cc3ccccc3[nH]2)nc2ccccc21 (configuration not stated)	none (no result: Rin1 Abl inh)
Cc1cc(C)nc(NCC(O)CNc2ccccc2Cl)n1 (configuration not stated)	UHRF1 binding 23
CC(SC(=S)N1CCCC1)C(=O)O (configuration not stated)	UHRF1 binding 24
CCc1nnc(NC(=O)c2ccc(COc3ccccc3Cl)o2)s1	UHRF1 binding 28
Cc1ccc(Cn2cc(CN3[C@H](C)COc4cc(Br)ccc4S3(=O)=O)nn2)cc1	none (no result: Rin1 Abl inh)
COc1ccc(CSc2ccc(S(=O)(=O)N3CCCC3)cn2)cc1F	none
COc1ccccc1OCC(=O)NCCSCc1ccccc1Cl	UHRF1 binding 25
